According to ChEMBL document CHEMBL3259528, “Exploring 5-nitrofuran derivatives against nosocomial pathogens: synthesis, antimicrobial activity and chemometric analysis” (2014):
≈ marks a conversion by molar mass, not a printed value. Calls of active or inactive are those of the source. The rule behind the calls is not given here.

Experiments:
Staphylococcus aureus [1] = assay: Antimicrobial activity against multidrug-resistant Staphylococcus aureus VISA3 […] by two-fold broth microdilution method; assay type: functional
Staphylococcus aureus [2] = assay: Antimicrobial activity against Staphylococcus aureus ATCC 29213 after 18 hrs by modified broth microdilution method; assay type: functional
In short: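 PGI90, the concentration giving 90% growth inhibition, fitted with an exponential growth curve from at least seven concentrations of the MIC assay. Inhibition % = [(Ac − Ap)/Ac] × 100 from A620 of drug-free control versus drug-treated culture. Checked by a modified broth microdilution (Phase 2).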

Escherichia coli [3] = assay: Antimicrobial activity against Escherichia coli ATCC 25922 at 128 uM after 24 to 48 hrs by two-fold broth microdilution method; assay type: functional, organism-based
In short: (§1)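 Antibacterial microdilution in CAMH, inoculum 0.5 McFarland diluted in saline/CAMH, 35 °C for 18 h, with further reads at 24 and 48 h. Activity is scored at the maximum tested concentration, 128 µM. Triplicate.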

Staphylococcus aureus [4] = assay: Antimicrobial activity against Staphylococcus aureus ATCC 29213 after 24 to 48 hrs by two-fold broth microdilution method; assay type: functional
Klebsiella pneumoniae = assay: Antimicrobial activity against Klebsiella pneumoniae ATCC 700603 at 128 uM after 24 to 48 hrs by two-fold broth microdilution method; assay type: functional, organism-based; in short: as §1
Serratia marcescens [5] = assay: Antimicrobial activity against Serratia marcescens ATCC 14576 at 128 uM after 24 to 48 hrs by two-fold broth microdilution method; assay type: functional, organism-based; in short: as §1
Enterobacter cloacae = assay: Antimicrobial activity against Enterobacter cloacae ATCC 23355 at 128 uM after 24 to 48 hrs by two-fold broth microdilution method; assay type: functional, organism-based; in short: as §1
Candida albicans [6] = assay: Antimicrobial activity against Candida albicans ATCC 537Y at 64 uM after 48 hrs by two-fold broth microdilution method; assay type: functional, organism-based
In short: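 Single top concentration of the antifungal microdilution: RPMI 1640, inoculum 0.5 McFarland diluted in saline/RPMI, 35 °C for 48 h. Activity is judged at the highest tested level, 64 µM. Run in triplicate.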

Enterococcus faecalis = assay: Antimicrobial activity against Enterococcus faecalis ATCC 29212 after 24 to 48 hrs by two-fold broth microdilution method; assay type: functional
Serratia marcescens [7] = assay: Antimicrobial activity against Serratia marcescens ATCC 14576 after 24 to 48 hrs by two-fold broth microdilution method; assay type: functional
Candida albicans [8] = assay: Antimicrobial activity against Candida albicans ATCC 537Y after 48 hrs by two-fold broth microdilution method; assay type: functional
In short: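 Two-fold serial dilutions in RPMI 1640 per CLSI M27-A2. Stocks in DMSO/RPMI 1:20 v/v. Test range 1.0–64 µM. Inoculum set to 0.5 McFarland, then diluted in saline and RPMI 1640. Plates held at 35 °C for 48 h. MIC is the lowest concentration giving prominent growth reduction. Run in triplicate.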

Escherichia coli [9] = assay: Antimicrobial activity against Escherichia coli ATCC 25922 after 24 to 48 hrs by two-fold broth microdilution method; assay type: functional

SMILES	MIC (Staphylococcus aureus [1]) [µM]	log(1/MIC>90) (Staphylococcus aureus [2])	Activity (Escherichia coli [3])	MIC (Staphylococcus aureus [4]) [µM]	MIC90 (Staphylococcus aureus [4]) [µM]	Activity (Klebsiella pneumoniae)	Activity (Serratia marcescens [5])	Activity (Enterobacter cloacae)	Activity (Candida albicans [6])	MIC (Enterococcus faecalis) [µM]	MIC90 (Enterococcus faecalis) [µM]	MIC (Serratia marcescens [7]) [µM]	MIC90 (Serratia marcescens [7]) [µM]	MIC (Candida albicans [8]) [µM]	MIC90 (Candida albicans [8]) [µM]	MIC (Escherichia coli [9]) [µM]	MIC90 (Escherichia coli [9]) [µM]
CC(=O)N1N=C(c2ccc(Cl)c(Cl)c2)OC1c1ccc([N+](=O)[O-])o1 (centres undefined)	4 (≈ 1.48 µg/mL)	5.33	inactive	4 (≈ 1.48 µg/mL)	4.63 (≈ 1.71 µg/mL)	inactive	inactive	inactive	inactive								
CCCCOc1ccc(C(=O)N/N=C/c2ccc([N+](=O)[O-])o2)cc1		5.38	inactive	2 (≈ 0.663 µg/mL)	4.14 (≈ 1.37 µg/mL)	inactive	inactive	inactive	inactive	16 (≈ 5.3 µg/mL)	24.1 (≈ 7.97 µg/mL)						
CC(=O)N1N=C(c2ccc(C(F)(F)F)cc2)OC1c1ccc([N+](=O)[O-])o1 (centres undefined)	4 (≈ 1.48 µg/mL)	5.25	inactive	4 (≈ 1.48 µg/mL)	5.6 (≈ 2.07 µg/mL)	inactive	inactive	inactive	inactive								
CCOc1ccc(C(=O)N/N=C/c2ccc([N+](=O)[O-])o2)cc1		5.43	inactive	2 (≈ 0.607 µg/mL)	3.7 (≈ 1.12 µg/mL)	inactive	inactive	inactive	inactive	32 (≈ 9.7 µg/mL)	34.9 (≈ 10.6 µg/mL)						
O=C(N/N=C/c1ccc([N+](=O)[O-])o1)c1ccc(F)cc1		5.18		2 (≈ 0.554 µg/mL)	6.64 (≈ 1.84 µg/mL)	inactive		inactive		64 (≈ 17.7 µg/mL)	71.2 (≈ 19.7 µg/mL)	64 (≈ 17.7 µg/mL)	104 (≈ 28.9 µg/mL)	32 (≈ 8.87 µg/mL)	57 (≈ 15.8 µg/mL)	32 (≈ 8.87 µg/mL)	44.1 (≈ 12.2 µg/mL)
CCOc1ccc(C2=NN(C(C)=O)C(c3ccc([N+](=O)[O-])o3)O2)cc1 (centres undefined)		5.09		8 (≈ 2.76 µg/mL)	8.14 (≈ 2.81 µg/mL)	inactive		inactive				64 (≈ 22.1 µg/mL)	85.7 (≈ 29.6 µg/mL)	8 (≈ 2.76 µg/mL)	8.39 (≈ 2.9 µg/mL)	64 (≈ 22.1 µg/mL)	78.6 (≈ 27.1 µg/mL)
CC(=O)N1N=C(c2ccc([N+](=O)[O-])cc2)OC1c1ccc([N+](=O)[O-])o1 (centres undefined)		5.14		4 (≈ 1.39 µg/mL)	5.78 (≈ 2 µg/mL)	inactive		inactive		32 (≈ 11.1 µg/mL)	57.3 (≈ 19.8 µg/mL)	64 (≈ 22.2 µg/mL)	90.5 (≈ 31.3 µg/mL)	32 (≈ 11.1 µg/mL)	44.6 (≈ 15.4 µg/mL)	32 (≈ 11.1 µg/mL)	54.6 (≈ 18.9 µg/mL)
CC(=O)N1N=C(c2ccc(Cl)cc2Cl)OC1c1ccc([N+](=O)[O-])o1 (centres undefined)		5.21		4 (≈ 1.48 µg/mL)	6.12 (≈ 2.27 µg/mL)	inactive		inactive		32 (≈ 11.8 µg/mL)	31.7 (≈ 11.7 µg/mL)	64 (≈ 23.7 µg/mL)	85.7 (≈ 31.7 µg/mL)	32 (≈ 11.8 µg/mL)	42.2 (≈ 15.6 µg/mL)	64 (≈ 23.7 µg/mL)	86.1 (≈ 31.9 µg/mL)
CC(=O)N1N=C(c2ccc(Br)cc2)OC1c1ccc([N+](=O)[O-])o1 (centres undefined)	8 (≈ 3.04 µg/mL)	5.29	inactive	4 (≈ 1.52 µg/mL)	5.13 (≈ 1.95 µg/mL)	inactive	inactive	inactive	inactive								
CCCCc1ccc(C(=O)N/N=C/c2ccc([N+](=O)[O-])o2)cc1	2 (≈ 0.631 µg/mL)	5.74	inactive	2 (≈ 0.631 µg/mL)	1.8 (≈ 0.568 µg/mL)	inactive	inactive	inactive	inactive	32 (≈ 10.1 µg/mL)	55.9 (≈ 17.6 µg/mL)						
CC(=O)N1N=C(c2ccc(C#N)cc2)OC1c1ccc([N+](=O)[O-])o1 (centres undefined)	4 (≈ 1.31 µg/mL)	5.41		2 (≈ 0.653 µg/mL)	3.89 (≈ 1.27 µg/mL)	inactive		inactive		64 (≈ 20.9 µg/mL)	75.2 (≈ 24.5 µg/mL)	64 (≈ 20.9 µg/mL)	96.3 (≈ 31.4 µg/mL)	32 (≈ 10.4 µg/mL)	47.6 (≈ 15.5 µg/mL)	32 (≈ 10.4 µg/mL)	43.1 (≈ 14.1 µg/mL)
CC(=O)N1N=C(c2ccc(Cl)cc2)OC1c1ccc([N+](=O)[O-])o1 (centres undefined)	4 (≈ 1.34 µg/mL)	5.26		4 (≈ 1.34 µg/mL)	5.45 (≈ 1.83 µg/mL)	inactive	inactive	inactive	inactive							64 (≈ 21.5 µg/mL)	88.7 (≈ 29.8 µg/mL)
N#Cc1ccc(C(=O)N/N=C/c2ccc([N+](=O)[O-])o2)cc1		5.27		4 (≈ 1.14 µg/mL)	5.35 (≈ 1.52 µg/mL)	inactive		inactive	inactive	32 (≈ 9.1 µg/mL)	40.4 (≈ 11.5 µg/mL)	64 (≈ 18.2 µg/mL)	111 (≈ 31.5 µg/mL)			64 (≈ 18.2 µg/mL)	97.3 (≈ 27.7 µg/mL)
CC(C)(C)c1ccc(C(=O)N/N=C/c2ccc([N+](=O)[O-])o2)cc1		5.28	inactive	4 (≈ 1.26 µg/mL)	5.28 (≈ 1.66 µg/mL)	inactive	inactive	inactive	inactive	32 (≈ 10.1 µg/mL)	59.8 (≈ 18.9 µg/mL)						
CCCCc1ccc(C2=NN(C(C)=O)C(c3ccc([N+](=O)[O-])o3)O2)cc1 (centres undefined)		4.73	inactive	16 (≈ 5.72 µg/mL)	18.5 (≈ 6.6 µg/mL)	inactive	inactive	inactive	inactive								
CN[C@H](CC(C)C)C(=O)N[C@H]1C(=O)N[C@@H](CC(N)=O)C(=O)N[C@H]2C(=O)N[C@H]3C(=O)N[C@H](C(=O)N[C@H](C(=O)O)c4cc(O)cc(O)c4-c4cc3ccc4O)[C@H](O)c3ccc(c(Cl)c3)Oc3cc2cc(c3O[C@@H]2O[C@H](CO)[C@@H](O)[C@H](O)[C@H]2O[C@H]2C[C@](C)(N)[C@H](O)[C@H](C)O2)Oc2ccc(cc2Cl)[C@H]1O [VANCOMYCIN]	2 (≈ 2.9 µg/mL)			< 20													
